ChEMBL document CHEMBL2176962, “Repositioning HIV-1 integrase inhibitors for cancer therapeutics: 1,6-naphthyridine-7-carboxamide as a promising scaffold with drug-like properties” (J Med Chem, 2012)

How the values were obtained:
HCT-116 [1] = experiment: Cytotoxicity against p53 expressing human HCT116 cells incubated for 72 hrs by MTT assay; format: functional, cell-based; details: HCT-116, 72 h
Summary of the method: (§1)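 Cells were kept in DMEM (MDA-MB-435, MCF7, LNCaP) or RPMI (HT29, HCT116) with 10% heat-inactivated FBS and 2 mM L-glutamine, subconfluent and in exponential growth. They were seeded, allowed to adhere overnight, then exposed continuously to compound (10 mM DMSO stock) for 72 h. MTT was added to 0.3 mg/mL final for 3–4 h at 37 °C, formazan was dissolved in DMSO, and absorbance was read at 570 nm. Runs were in triplicate; IC50 came from log concentration versus percent cell kill.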

HCT-116 [2] = experiment: Cytotoxicity against p53 deficient human HCT116 cells incubated for 72 hrs by MTT assay; format: functional, cell-based; details: HCT-116, 72 h; summary of the method: as §1
[3] = target: T1, Human immunodeficiency virus type 1 integrase (Human immunodeficiency virus 1, UniProt Q7ZJM1); experiment: Inhibition of HIV1 integrase strand transfer activity using [32P]-labeled linear oligonucleotide substrate
T1 sequence (Q7ZJM1 whole entry): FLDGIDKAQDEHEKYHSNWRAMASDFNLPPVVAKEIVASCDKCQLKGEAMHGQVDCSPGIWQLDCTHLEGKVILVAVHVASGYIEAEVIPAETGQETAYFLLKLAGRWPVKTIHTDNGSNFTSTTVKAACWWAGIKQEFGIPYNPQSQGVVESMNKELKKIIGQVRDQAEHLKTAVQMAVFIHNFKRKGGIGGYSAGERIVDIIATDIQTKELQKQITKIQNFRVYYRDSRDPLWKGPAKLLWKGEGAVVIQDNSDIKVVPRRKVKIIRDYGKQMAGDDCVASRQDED

MDA-MB-435 = experiment: Cytotoxicity against human MDA-MB-435 cells incubated for 72 hrs by MTT assay; format: functional, cell-based; details: MDA-MB-435, 72 h; summary of the method: as §1
[4] = target: T1, Human immunodeficiency virus type 1 integrase; experiment: Inhibition of HIV1 integrase 3'-processing activity using [32P]-labeled linear oligonucleotide substrate
SK-BR-3 = experiment: Cytotoxicity against human SKBR3 cells incubated for 72 hrs by MTT assay; format: functional, cell-based; details: SK-BR-3, 72 h
MCF7 = experiment: Cytotoxicity against human MCF7 cells incubated for 72 hrs by MTT assay; format: functional, cell-based; details: MCF7, 72 h; summary of the method: as §1
LNCaP = experiment: Cytotoxicity against human LNCAP cells incubated for 72 hrs by MTT assay; format: functional, cell-based; summary of the method: as §1
HT-29 = experiment: Cytotoxicity against human HT-29 cells incubated for 72 hrs by MTT assay; format: functional, cell-based; details: HT-29, 72 h; summary of the method: as §1
HEY = experiment: Cytotoxicity against human HEY cells incubated for 72 hrs by MTT assay; format: functional, cell-based
[5] = target: Receptor tyrosine-protein kinase erbB-2 (Homo sapiens) (UniProt P04626); experiment: Inhibition of ErbB2 at 10 uM incubated for 60 mins using poly(Glu,Tyr)4:1 substrate and 10 uM ATP by ELISA
Chain of Receptor tyrosine-protein kinase erbB-2 (Homo sapiens) (P04626 whole entry): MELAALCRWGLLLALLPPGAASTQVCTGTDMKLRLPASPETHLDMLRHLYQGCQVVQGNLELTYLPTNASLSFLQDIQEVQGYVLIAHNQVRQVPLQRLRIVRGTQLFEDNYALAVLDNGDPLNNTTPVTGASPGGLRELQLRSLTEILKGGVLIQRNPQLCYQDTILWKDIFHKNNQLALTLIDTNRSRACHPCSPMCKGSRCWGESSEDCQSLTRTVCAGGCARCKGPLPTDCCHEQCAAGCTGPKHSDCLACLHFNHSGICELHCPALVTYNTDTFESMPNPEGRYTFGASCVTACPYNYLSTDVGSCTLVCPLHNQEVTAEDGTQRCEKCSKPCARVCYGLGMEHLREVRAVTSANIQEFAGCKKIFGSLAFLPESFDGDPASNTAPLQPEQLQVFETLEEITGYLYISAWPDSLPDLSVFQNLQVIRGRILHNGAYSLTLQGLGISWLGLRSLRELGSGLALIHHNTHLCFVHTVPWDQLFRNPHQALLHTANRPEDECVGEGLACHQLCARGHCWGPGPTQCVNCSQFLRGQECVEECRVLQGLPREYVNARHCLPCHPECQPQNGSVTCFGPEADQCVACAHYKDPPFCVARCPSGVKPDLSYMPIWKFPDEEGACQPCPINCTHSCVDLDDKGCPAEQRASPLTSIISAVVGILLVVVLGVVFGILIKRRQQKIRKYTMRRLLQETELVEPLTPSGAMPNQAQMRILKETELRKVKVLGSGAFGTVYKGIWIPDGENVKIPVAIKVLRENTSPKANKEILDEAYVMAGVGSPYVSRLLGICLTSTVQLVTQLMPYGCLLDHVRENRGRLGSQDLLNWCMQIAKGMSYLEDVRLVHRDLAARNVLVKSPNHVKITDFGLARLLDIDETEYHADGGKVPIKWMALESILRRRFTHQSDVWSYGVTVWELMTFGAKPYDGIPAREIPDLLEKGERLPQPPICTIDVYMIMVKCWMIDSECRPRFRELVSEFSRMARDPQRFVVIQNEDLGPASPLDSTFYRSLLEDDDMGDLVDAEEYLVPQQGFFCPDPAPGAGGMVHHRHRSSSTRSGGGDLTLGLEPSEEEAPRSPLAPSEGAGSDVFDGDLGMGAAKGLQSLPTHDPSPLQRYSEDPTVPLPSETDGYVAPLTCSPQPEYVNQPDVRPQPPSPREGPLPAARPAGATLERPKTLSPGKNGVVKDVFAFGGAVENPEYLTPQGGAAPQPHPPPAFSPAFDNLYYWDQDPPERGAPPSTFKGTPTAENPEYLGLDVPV
Summary of the method: (§2)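 ELISA with Poly(Glu,Tyr)4:1 (20 μg/mL) precoated as substrate and 10 μM ATP, in 50 mM HEPES pH 7.4, 20 mM MgCl2, 0.1 mM MnCl2, 0.2 mM Na3VO4, 1 mM DTT. Compound was tested at 10 μM, in duplicate. Kinase reaction ran 60 min at 37 °C. Phosphotyrosine was detected with PY99 and HRP anti-mouse IgG, developed with o-phenylenediamine/H2O2, stopped with H2SO4 and read at 492 nm. Inhibition = [1 − A492 treated/A492 control] × 100%. References: lapatinib (ErbB2) and PP2 (Src), each at 10 μM.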

[6] = target: Proto-oncogene tyrosine-protein kinase Src (Homo sapiens) (UniProt P12931); experiment: Inhibition of SRC at 10 uM incubated for 60 mins using poly(Glu,Tyr)4:1 substrate and 10 uM ATP by ELISA; summary of the method: as §2
Chain of Proto-oncogene tyrosine-protein kinase Src (Homo sapiens) (P12931 2-536 limits assumed): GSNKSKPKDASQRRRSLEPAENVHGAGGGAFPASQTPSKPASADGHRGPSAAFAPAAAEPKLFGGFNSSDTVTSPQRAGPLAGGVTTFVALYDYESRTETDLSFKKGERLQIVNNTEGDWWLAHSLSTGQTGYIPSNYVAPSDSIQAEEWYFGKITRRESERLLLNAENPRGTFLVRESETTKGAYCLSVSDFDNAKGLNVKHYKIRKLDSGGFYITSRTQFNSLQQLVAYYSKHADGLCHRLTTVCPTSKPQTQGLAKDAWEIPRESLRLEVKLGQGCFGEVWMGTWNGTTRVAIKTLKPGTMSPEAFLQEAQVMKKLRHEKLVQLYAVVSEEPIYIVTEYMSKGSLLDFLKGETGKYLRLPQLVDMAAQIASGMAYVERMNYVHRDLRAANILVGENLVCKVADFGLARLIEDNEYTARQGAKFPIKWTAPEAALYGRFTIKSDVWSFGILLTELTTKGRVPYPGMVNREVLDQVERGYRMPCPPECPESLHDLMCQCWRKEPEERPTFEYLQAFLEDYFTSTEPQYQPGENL

SMILES | IC50 (HCT-116 [1]) | IC50 (HCT-116 [2]) | IC50 [3] | IC50 (MDA-MB-435) | IC50 [4] | IC50 (SK-BR-3) | IC50 (MCF7) | IC50 (LNCaP) | IC50 (HT-29) | IC50 (HEY) | inhibition [5] | inhibition [6]
CNc1c(C(=O)NCc2ccc(F)cc2)nc(Br)c2cccnc12 | > 20 µM | > 20 µM | > 100 µM | > 20 µM | > 100 µM | – | – | – | – | – | – | –
O=C(NCc1ccc(F)cc1)c1nc(Br)c2cccnc2c1NCc1ccc(F)cc1 | > 20 µM | > 20 µM | > 100 µM | > 20 µM | > 100 µM | – | – | – | – | – | – | –
COC(=O)CNc1c(C(=O)NCc2ccc(F)cc2)nc(Br)c2cccnc12 | > 10 µM | > 10 µM | – | 10 µM | – | 1 µM | > 10 µM | 5 µM | > 10 µM | – | – | –
N[C@H]1CC[C@H](Nc2c(C(=O)NCc3cccc(C(F)(F)F)c3)nc(Br)c3cccnc23)CC1 | – | – | – | 4.2 µM | – | – | 15 µM | – | – | 12 µM | – | –
N[C@H]1CC[C@H](Nc2c(C(=O)NCc3ccc(F)cc3)nc(N3CCCCS3(=O)=O)c3cccnc23)CC1 | > 10 µM | > 10 µM | – | 5 µM | – | 8.5 µM | 13 µM | 8 µM | > 10 µM | – | – | –
CS(=O)(=O)CCNCc1ccc(-c2ccc3ncnc(Nc4ccc(OCc5cccc(F)c5)c(Cl)c4)c3c2)o1 | – | – | – | – | – | – | – | – | – | – | 92% | –
N[C@H]1CC[C@H](Nc2c(C(=O)NCc3ccco3)nc(Br)c3cccnc23)CC1 | > 10 µM | – | – | > 10 µM | – | 10 µM | – | – | – | > 10 µM | – | –
Nc1cccc(Nc2c(C(=O)NCc3ccc(F)cc3)nc(Br)c3cccnc23)c1 | > 10 µM | > 10 µM | – | 8 µM | – | > 10 µM | 8 µM | 8 µM | > 10 µM | – | – | –
C[C@H](NC(=O)c1nc(Br)c2cccnc2c1N[C@H]1CC[C@H](N)CC1)c1ccc(F)cc1 | > 10 µM | – | – | > 10 µM | – | 9 µM | – | – | – | > 10 µM | – | –
N[C@H]1CC[C@H](Nc2c(C(=O)Nc3ccccc3)nc(Br)c3cccnc23)CC1 | 2 µM | – | – | 1 µM | – | 2 µM | – | – | – | 1 µM | 0% | –
C[C@H](Nc1c(C(=O)NCc2ccc(F)cc2)nc(Br)c2cccnc12)c1ccccc1 | > 20 µM | > 20 µM | > 111 µM | > 20 µM | > 111 µM | – | – | – | – | – | – | –
N[C@H]1CC[C@H](Nc2c(C(=O)NCc3cccs3)nc(Br)c3cccnc23)CC1 | – | – | – | 4.1 µM | – | – | 7.3 µM | – | – | 11 µM | – | –
CC(C)(C)OC(=O)N1CCC(Nc2c(C(=O)NCc3ccc(F)cc3)nc(Br)c3cccnc23)CC1 | > 10 µM | 9 µM | – | 20 µM | – | 1 µM | > 10 µM | > 10 µM | > 10 µM | – | – | –
CC(C)(C)OC(=O)N1CCN(c2c(C(=O)NCc3ccc(F)cc3)nc(Br)c3cccnc23)CC1 | > 10 µM | > 10 µM | – | 10 µM | – | 3 µM | > 10 µM | > 10 µM | > 10 µM | – | – | –
N[C@H]1CC[C@H](Nc2c(C(=O)NCc3ccc(Oc4ccccc4)cc3)nc(Br)c3cccnc23)CC1 | – | – | – | 4 µM | – | – | 7.9 µM | – | – | 9 µM | – | –
N[C@H]1CC[C@H](Nc2c(C(=O)NCc3ccccc3)nc(Br)c3cccnc23)CC1 | 7 µM | – | – | 7 µM | – | 8 µM | – | – | – | 8 µM | 0% | –

SMILES | IC50 (HCT-116 [1]) | IC50 (HCT-116 [2]) | IC50 [3] | IC50 (MDA-MB-435) | IC50 [4] | IC50 (SK-BR-3) | IC50 (MCF7) | IC50 (LNCaP) | IC50 (HT-29) | IC50 (HEY) | inhibition [5] | inhibition [6]
N[C@H]1CC[C@H](Nc2c(C(=O)NCc3ccccn3)nc(Br)c3cccnc23)CC1 | – | – | – | 4 µM | – | – | 15 µM | – | – | > 20 µM | – | –
N[C@H]1CC[C@H](Nc2c(C(=O)NCc3ccc4c(c3)OCO4)nc(Br)c3cccnc23)CC1 | 7 µM | – | – | 7 µM | – | 6 µM | – | – | – | 4 µM | 0% | –
N[C@H]1CC[C@H](Nc2c(C(=O)NCc3ccc(F)cc3)nc(N3CCCCC3)c3cccnc23)CC1 | 8 µM | 8.5 µM | – | 5 µM | – | > 10 µM | 5 µM | – | – | – | – | –
CNCCCNc1c(C(=O)NCc2ccc(F)cc2)nc(Br)c2cccnc12 | 9 µM | > 10 µM | – | 11 µM | – | 1 µM | > 10 µM | 8 µM | > 10 µM | – | – | –
CN(C)c1ccc(CNC(=O)c2nc(Br)c3cccnc3c2N[C@H]2CC[C@H](N)CC2)cc1 | – | – | – | 4 µM | – | – | 5 µM | – | – | 5.3 µM | – | –
COC(=O)c1nc(Br)c2cccnc2c1N[C@H]1CC[C@H](N)CC1 | – | – | – | > 20 µM | – | – | > 20 µM | – | – | > 20 µM | – | –
O=C(NCc1ccc(F)cc1)c1nc(Br)c2cccnc2c1NCc1ccccc1 | > 20 µM | > 20 µM | > 100 µM | > 20 µM | > 100 µM | – | – | – | – | – | – | –
N[C@H]1CC[C@H](Nc2c(C(=O)NCCc3ccccc3)nc(Br)c3cccnc23)CC1 | 8.8 µM | – | – | 8 µM | – | 7 µM | – | – | – | 6 µM | 0% | –
N[C@H]1CC[C@H](Nc2c(C(=O)NC3CCCCC3)nc(Br)c3cccnc23)CC1 | > 10 µM | – | – | > 10 µM | – | 4.2 µM | 5.2 µM | – | – | 5.2 µM | – | –
CC(C)(C)n1nc(-c2ccc(Cl)cc2)c2c(N)ncnc21 | – | – | – | – | – | – | – | – | – | – | – | 94%
N[C@H]1CC[C@H](NC(=O)c2nc(Br)c3cccnc3c2NCc2ccc(F)cc2)CC1 | 6.4 µM | – | – | 6.6 µM | – | 2.8 µM | – | – | – | 7.1 µM | 3% | 0%
C[C@@H](Nc1c(C(=O)NCc2ccc(F)cc2)nc(Br)c2cccnc12)c1ccccc1 | > 20 µM | > 20 µM | > 111 µM | > 20 µM | > 111 µM | – | – | – | – | – | – | –
O=C(NCc1ccc(F)cc1)c1nc(Br)c2cccnc2c1NCCCNc1c(C(=O)NCc2ccc(F)cc2)nc(Br)c2cccnc12 | > 20 µM | > 20 µM | > 100 µM | > 20 µM | > 100 µM | – | – | – | – | – | – | –
O=C(NCCCNc1c(C(=O)NCc2ccc(F)cc2)nc(Br)c2cccnc12)c1ccccc1 | > 10 µM | > 10 µM | – | > 20 µM | – | 1 µM | 2 µM | > 10 µM | > 10 µM | – | – | –
COc1cccc(CNC(=O)c2nc(Br)c3cccnc3c2N[C@H]2CC[C@H](N)CC2)c1 | 6 µM | – | – | 7 µM | – | 6 µM | – | – | – | 7 µM | 0% | –
NCCNc1c(C(=O)NCc2ccc(F)cc2)nc(Br)c2cccnc12 | > 20 µM | > 20 µM | > 100 µM | 12 µM | > 100 µM | – | 6 µM | – | – | – | – | –
